Screening results: PubChem BioAssay, Broad Institute
An excerpt weighted towards active compounds, which were near 4.4% of everything screened.
HSF-1 act: HSF-1 activators, primary screen, NIH3T3-HGL cells, MG132 stress, luminescence, single point | NIH3T3-HGL HSF-1 luciferase reporter, 8 h; 100% = twice DMSO control signal | activation, % at 9 µM | hit rate 1.7% among 300,000;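 active = mean replicate activation of at least 50% with a set share of replicates each reaching 50%; inconclusive = only one of those two conditions met; inactive = mean below 50% and too few replicates reaching it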;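 also: 0% = median of the neutral control wells and 100% = twice that signal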
HIF act: HIF pathway transcriptional activators, primary screen, cell-based, U2OS HRE-luciferase, luminescence; U2OS HRE-luciferase reporter; normalized: DMSO 0%, desferrioxamine 100%; hit rate 0.32% among 300,000; activation, % at 7.5 µM (by protocol); AID 1910, 2009;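 active = mean activation of at least 10% of the iron chelator positive control signal, with at least half of replicates also reaching 10%; inconclusive = mean and replicate majority disagree about reaching 10%; inactive = mean and most replicates under 10%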
Calb FLC: C. albicans growth inhibition with fluconazole, primary screen, CaCi-2 strain, Alamar Blue fluorescence. C. albicans CaCi-2 + fluconazole, 48 h. growth inhibition, % (no concentration beside the values). hit rate 0.57% among 300,000;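 active = growth inhibition above about 58% in most replicates, limit read from the data, passing the limit was not always enough; inconclusive = exactly half the replicates above a set limit; inactive = most replicates below a set limit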;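 also: all wells also contain fluconazole at 8 µg/ml as a sub-toxic cotreatment; 0% = median of DMSO wells and 100% = median of geldanamycin control wells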
HSF1 inhib: HSF1 inhibitors in luciferase reporter cells, primary screen, cell-based, NIH3T3, luminescence; NIH3T3-HGL HSE-luciferase, MG132-induced, luminescence 8 h; stronger effect = lower value; activity change, negative = inhibition, % at 7.5 µM (by protocol); hit rate 0.77% among 300,000; AID 2098, 2009;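 active = more than half of replicate wells show activity change below -50%, luminescence cut by over half; inconclusive = some wells, but at most half, below -50%; inactive = no replicate well below -50%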;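 also: luciferase reports HSF-1 transcriptional activity via heat shock element; 0% = median of DMSO wells and -100% = zero luminescence signal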
T cruzi inh: inhibitors of intracellular T. cruzi growth, primary screen, luminescence, NIH3T3 host cells. AID 1885, 2009. T. cruzi beta-gal in NIH3T3, 90 h. inhibition, % (test concentration not listed). hit rate 1.4% among 300,000;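 active = mean inhibition across valid replicates above about 55%, limit read from the data; inconclusive = mean below that limit but half or more replicates reach it; inactive = mean below it, under half of replicates reach it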;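 also: signal also drops with host cell toxicity which is not excluded here; 0% = plate median of DMSO wells and 100% = zero luminescence signal; higher percent means less beta-gal luminescence so fewer parasites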
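Read-out: Parasite load inhibition, % | Test system: Mouse NIH/3T3 fibroblasts infected with β-gal-expressing T. cruzi Tulahuen C4 | Amount: 5,000 cells/well | Medium: DMEM, 2% fetal bovine serum | Signal: GalScreen β-gal luminescence, detergent lysis, 60 min | Timing: 3 h attach, ≥90 h co-culture | Also added: Tulahuen C4 trypomastigotes, 5000/well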
* marks the source's active call; other numbers are inactive results; ? = inconclusive; . = not tested or not shown.

SMILES	HSF-1 act	HIF act	Calb FLC	HSF1 inhib	T cruzi inh
COc1ccc(/C(N)=N/OC(=O)c2ccc3c(c2)OCO3)cc1OC	5	2	10	-1	57*
O=c1c2ccccc2nnn1COc1cccc(Cl)c1	74*	2	27	55	2
COc1ccc(/C(C)=N/NC(=O)c2cc(-c3cccnc3)nc3ccccc23)cc1	-1	0	-22	-3	-19
N#Cc1c(N)n(C2OC(CO)C(O)C2O)c2ncnc(N)c12 (stereo unspecified)	78*	.	.	78*	.
CC(C)(c1ccccc1)c1ccc(OCC(O)CNC2CCN(Cc3ccccc3)CC2)cc1 (stereo unspecified)	5	-8	33	3	62*
O=C(CSc1ccccc1)Nc1ccc(N2CCN(c3ccccc3)CC2)c(F)c1	55*	0	-26	28	-9
Cc1ccc2oc(C(F)(F)C(F)F)cc(=O)c2c1	-28	0	-9	-14	-18
CC1CCCCN1C(=O)C(=O)c1cn(CC(=O)N2CCCCCC2)c2ccccc12 (stereo unspecified)	-7	0	-9	-7	64*
COc1ccc(Cl)cc1NC(=O)CN1CCC(NC(=O)C2CC2)CC1	14	0	5	-7	-11
CCCCc1ccc(NC(=O)C2CCCO2)cc1 (stereo unspecified)	63*	1	-14	19	3
CCOC(=O)C1=C(c2ccccc2)Nc2ncnn2C1c1ccc(OC)c(OC)c1OC (stereo unspecified)	16	0	-10	5	56*
CC(=O)c1c(COC(=O)c2ccccc2)nc2ccccc2[n+]1[O-]	-2	0	11	2	-20
CCC(=O)NC(c1ccc(OC)cc1)c1cc(Cl)c2cccnc2c1O (stereo unspecified)	-68	23*	104*	-64*	?
Cc1ccc(C2=NN(S(C)(=O)=O)C(c3ccc4c(c3)OCO4)C2)cc1 (stereo unspecified)	80*	2	1	55	-5
N=c1c(S(=O)(=O)c2ccccc2)cc2c(=O)n3ccccc3nc2n1Cc1ccco1	12	0	3	27	16
CCN(CC)S(=O)(=O)c1ccc2oc(C(=O)NC3CCCc4ccccc43)c(C)c2c1 (stereo unspecified)	12	-1	23	-5	81*
O=S(=O)(c1cc(F)ccc1F)N1CCC2(CC1)OCCN2S(=O)(=O)c1cccs1	11	1	-2	4	7
CN(C(=O)COC(=O)c1nc(Cl)c(Cl)c(Cl)c1Cl)C1CCS(=O)(=O)C1 (stereo unspecified)	-29	-7	20	?	36
O=C(/C=C/c1ccccc1)NNc1ccc(Cl)cc1	19	0	97*	-1	9
COc1ccc(Cl)cc1NC(=O)CN(C)C(=O)Cn1cnc2c1c(=O)n(C)c(=O)n2C	-80	0	-6	-74*	-6
NC(=O)c1sc2nc(-c3cccnc3)ccc2c1N	0	1	0	-1	5
O=C(Nc1nc2ccccc2[nH]1)c1ccccc1F	-73	-2	24	-75*	-14
Nn1c(=O)c2ccccc2n2c(SCc3ccc(C(F)(F)F)cc3)nnc12	10	1	19	9	21
O=C(Nc1nnc(-c2ccccn2)o1)c1cccc(Cl)c1	7	0	-3	-2	-25
COc1ccc(CC(=O)Nc2cccc(-c3nnc(-c4ccccc4)o3)c2)cc1OC	-21	376*	6	-24	6
SMILES	HSF-1 act	HIF act	Calb FLC	HSF1 inhib	T cruzi inh
CC(C)CC1c2[nH]c3ccccc3c2CCN1C(=O)CCC(=O)N(C)C (stereo unspecified)	24	2	?	9	-12
O=C(CSc1nnc2ccc(-c3ccc(Br)cc3)nn12)NCC1CCCO1 (stereo unspecified)	-5	0	1	-2	-13
CC(C)(C)NS(=O)(=O)c1ccc(NC(=O)C(Sc2ccccc2)c2ccccc2)cc1 (stereo unspecified)	3	0	?	-1	56*
CCCCOc1ccc(CSC2=NCCN2)cc1[N+](=O)[O-]	9	1	-45	-4	66*
Nc1c(S(=O)(=O)c2ccccc2)c2nc3ccccc3nc2n1/N=C/c1ccco1	8	0	-5	13	22
Cc1cn(Cc2ccccc2Cn2cc(C)c(=O)[nH]c2=O)c(=O)[nH]c1=O	71*	0	-1	27	-9
CC(=O)c1ccc(NC(=O)c2cn(-c3ccccc3)nc2-c2ccncc2)cc1	25	0	0	3	26
Cc1ccc(N(Cc2ccccc2)C(=O)c2ccc(Cl)c(S(=O)(=O)N3CCOCC3)c2)cc1	22	0	-1	26	29
O=C(c1ccccc1)C(c1ccccc1)c1ccccc1	16	0	10	0	6
CC(C)(C)OC(=O)CNC(=O)c1nc[nH]c1C(=O)N1CCN(C(=O)OC(C)(C)C)CC1	18	-1	-9	-1	-3
COc1cc(/C=C/c2cccc[n+]2C)ccc1OCC(=O)Nc1ccccc1C	-19	0	3	-1	-14
O=Cc1ccc(Sc2nnc(-c3ccccc3)o2)c([N+](=O)[O-])c1	31	0	30	13	17
CC(C)[C@H](NC(=O)N1CC(=O)Nc2ccccc21)C(=O)N[C@@H](C(=O)O)c1ccccc1	5	0	0	-2	-23
Cc1cc(OCC(=O)Nc2sc3c(c2C#N)CC(C)(C)NC3(C)C)c(C(C)C)cc1Cl	-65	-2	-3	-55*	51
Cc1ccc(-c2nc(-c3ccccn3)no2)cc1Cl	-29	-7	-3	-31	-4
C/C(=N\NC1=NCCN1)c1ccc(N)c([N+](=O)[O-])c1	-75	0	5	-72*	28
CN1CCN(c2nc(-c3ccc(Br)cc3)nnc2-c2ccccc2)CC1	-5	2	-8	8	65*
COC(=O)c1cn[nH]c1NC(=S)Nc1ccc(C)cc1Cl	-32	2	18	-23	6
CCOC(=O)Cc1csc(NC(=O)c2ccc3ncsc3c2)n1	1	1	116*	-3	-6
COc1ccc(/C(C)=N/NC(=O)CNC(=O)/C=C\c2ccccc2)c(OC)c1	-69	0	29	-66*	-15
O=c1cc(CN2CCN(c3ccccc3)CC2)c2cc(O)c(-c3ccccc3)cc2o1	-1	0	-29	-6	-6
O=C(N/N=C/c1cccc([N+](=O)[O-])c1)C1COc2ccccc2O1 (stereo unspecified)	22	0	-7	12	1
O=C(COC(=O)c1cccs1)Nc1ccccc1[N+](=O)[O-]	-6	0	-13	-2	1
COc1ccc(N2C(=O)[C@@H]3C(c4cccnc4)=NO[C@@H]3C2=O)cc1	-8	30*	-4	-3	-10
CC(Nc1nc(-c2ccccc2)nc2ccccc12)c1ccccc1 (stereo unspecified)	11	0	-5	11	25
